For nine molecules, GFP response vs DMSO, GFP response relative to DMSO and GFP response, % of DMSO results are on record in PubChem BioAssay.

Test [1] is described as follows: hit retest on RPL19A-GFP reporter strain – cell-based, S. cerevisiae, flow cytometry, cherry picks, mother/daughter gates, confirmation (AID 2270;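 active means GFP response below 50% of the DMSO control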). As to conditions: 3 h, at 10 µM, stronger effect = lower value, 100 = same GFP as DMSO wells. (Flow cytometry measures light scatter and fluorescence of single cells or particles in a stream.)
Test [2] can be described thus: yeast TOR pathway reporter LAP4-GFP change – cell-based, cherry picks, flow cytometry, mother/daughter gates, confirmation (AID 2271;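 active means GFP response above 150% of the DMSO control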;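 further: ratio of sample to DMSO plate mean so 100% equals DMSO level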). As to conditions: S. cerevisiae LAP4-GFP strain, 3 h, at 10 µM, stronger effect = higher value, 100 means same as DMSO control. Put shortly: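 System – GFP-fusion yeast strain · Amount – 0.2 OD600 cells · Buffer or medium – SC growth medium · Dosing – single test-compound dose, 10 µM final · Schedule – 3 h treatment at 30 °C with rotation · Detection – GFP by flow cytometry · Read-out – per-gate (all, mother, daughter) GFP response vs DMSO · Benchmarks – positive rapamycin (400 ng/mL), negative DMSO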

Test [3] is described as follows: TOR pathway reporter MEP2-GFP, retest of hits – S. cerevisiae, flow cytometry GFP, cherry picks, confirmation (AID 2272;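 active means GFP response above 150% of the DMSO control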;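 further: ratio of well signal to plate DMSO mean so 100% equals DMSO level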). Particulars: S. cerevisiae MEP2-GFP strain, 3 h, at 10 µM, stronger effect = higher value.
Test [4] is described as follows: yeast AGP1-GFP fluorescence change, single-dose – cell-based, flow cytometry, S. cerevisiae, cherry picks, confirmation (AID 2273).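 Further: median GFP channel fluorescence over the whole cell population gate.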 As to conditions: S. cerevisiae AGP1-GFP strain, 3 h, at 10 µM.
The nature of test [5]: TOR pathway CIT2 reporter hit retest – S. cerevisiae, GFP fusion, cherry picks, mother/daughter gates, confirmation (AID 2274). As to conditions: S. cerevisiae CIT2-GFP strain, flow cytometry, 3 h, at 10 µM, stronger effect = higher value.
Where [6] appears, read: measured here: daughter cell gate.
Setting [7] is: measured here: mother cell gate.
[8] abbreviates: measured here: daughter cell gate response.
[9] abbreviates: measured here: mother cell gate response.

The source made the active and inactive calls.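 How the source made its calls, unless noted: active means GFP response above 150% of the DMSO level; inconclusive means fewer than 70 events counted for a yeast strain; inactive means the rest.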

Take `COc1ccccc1NC(=O)c1ccc(N)cc1`: the GFP response vs DMSO in test [1] is 98% (inactive); in test [1] (setting [6]) it was 98%; in test [1] (setting [7]), 98.1%; in test [3] it was 99.5% (inactive). In addition, the GFP response relative to DMSO in test [2] is 100% (inactive); in test [2] (setting [8]) it was 102%; in test [2] (setting [9]), 100%. For the same molecule, the GFP response, % of DMSO in test [4] is 98.7% (inactive); in test [5], 102% (inactive); in test [5] (setting [6]) it was 104%; in test [5] (setting [7]) it was 101%.
For `COc1cc(/C=C/C(=O)c2c(O)cc(C)oc2=O)cc(OC)c1O`, the GFP response vs DMSO in test [1] was 98.2% (inactive); in test [1] (setting [6]), 99.6%; in test [1] (setting [7]), 96.8%; in test [3], 105% (inactive). Also, the GFP response relative to DMSO in test [2] was 106% (inactive); in test [2] (setting [8]) it was 104%; in test [2] (setting [9]), 106%. The GFP response, % of DMSO is 101% (inactive) in test [4], 97.3% (inactive) in test [5], 99.2% in test [5] (setting [6]) and 94.4% in test [5] (setting [7]).
Consider `CCCCC1OC23CCCCC2C(C#N)(C(=N)O3)C1(C#N)C#N` (centres undefined), for which the GFP response vs DMSO in test [1] was 101% (inactive); in test [1] (setting [6]), 100%; in test [1] (setting [7]) it was 96.8%; in test [3], 176% (active). Also, the figures for the GFP response relative to DMSO in test [2], in test [2] (setting [8]) and in test [2] (setting [9]) were 118% (inactive), 117% and 111%, respectively. In addition, the GFP response, % of DMSO in test [4] is 103% (inactive); in test [5], 119% (inactive); in test [5] (setting [6]), 103%; in test [5] (setting [7]), 98.7%.
Consider `Oc1c(C(Nc2nc3ccccc3s2)c2ccco2)ccc2cccnc12` (centres undefined), for which the GFP response vs DMSO in test [1] was 98.9% (inactive); in test [1] (setting [6]) it was 98.7%; in test [1] (setting [7]) it was 95.9%; in test [3], 112% (inactive). For the same molecule, the figures for the GFP response relative to DMSO in test [2], in test [2] (setting [8]) and in test [2] (setting [9]) were 149% (inactive), 132% and 145%, respectively. The GFP response, % of DMSO in test [4] is 97.7% (inactive); in test [5], 100% (inactive); in test [5] (setting [6]), 103%; in test [5] (setting [7]), 94.9%.
For `O=C(NNC(=S)NC(=O)c1cn(-c2ccccc2)nc1-c1ccccc1)c1ccncc1`, the GFP response vs DMSO in test [1] was 98% (inactive); in test [1] (setting [6]), 101%; in test [1] (setting [7]) it was 94.8%; in test [3] it was 101% (inactive). The results for the GFP response relative to DMSO in test [2], in test [2] (setting [8]) and in test [2] (setting [9]) were 143% (inactive), 125% and 146%, respectively. In addition, the GFP response, % of DMSO was 99.5% (inactive) in test [4], 98.6% (inactive) in test [5], 103% in test [5] (setting [6]) and 96% in test [5] (setting [7]).
With `Cc1ccc(NC(=O)c2nc(S(=O)(=O)Cc3ccccc3C)ncc2Cl)cc1C`, the GFP response vs DMSO in test [1] was 91.6% (inactive); in test [1] (setting [6]) it was 89.6%; in test [1] (setting [7]), 91.6%; in test [3] it was 103% (inactive). In addition, the GFP response relative to DMSO in test [2] is 107% (inactive); in test [2] (setting [8]), 107%; in test [2] (setting [9]), 107%. The GFP response, % of DMSO was 107% (inactive) in test [4], 94.4% (inactive) in test [5], 92.3% in test [5] (setting [6]) and 94.9% in test [5] (setting [7]).
`CC(=O)Nc1ccc(S(=O)(=O)NC(CC(=O)NCCC2=CCCCC2)C(C)C)cc1` (centres undefined): the GFP response vs DMSO in test [1] was 99.8% (inactive); in test [1] (setting [6]) it was 99.4%; in test [1] (setting [7]) it was 101%; in test [3] it was 102% (inactive). Further, the GFP response relative to DMSO in test [2] was 99.2% (inactive); in test [2] (setting [8]), 99.2%; in test [2] (setting [9]), 96.1%. The GFP response, % of DMSO was 101% (inactive) in test [4], 101% (inactive) in test [5], 101% in test [5] (setting [6]) and 101% in test [5] (setting [7]).
On to `CCCOc1ccc(N2C(=O)CC(SCCN)C2=O)cc1` (centres undefined), for which the GFP response vs DMSO in test [1] was 93.5% (inactive); in test [1] (setting [6]), 92.9%; in test [1] (setting [7]), 94.6%; in test [3], 98.3% (inactive). For the same molecule, the GFP response relative to DMSO is 101% (inactive) in test [2], 102% in test [2] (setting [8]) and 99.3% in test [2] (setting [9]). Further, the GFP response, % of DMSO is 92.3% (inactive) in test [4], 98.3% (inactive) in test [5], 101% in test [5] (setting [6]) and 96.1% in test [5] (setting [7]).
Consider `Cc1ccc(C(=O)/C=C/C(=O)c2ccc(C)cc2)cc1`, for which the GFP response vs DMSO was 103% (inactive) in test [1], 104% in test [1] (setting [6]), 97.7% in test [1] (setting [7]) and 101% (inactive) in test [3]. In addition, the GFP response relative to DMSO in test [2] is 195% (active); in test [2] (setting [8]) it was 190%; in test [2] (setting [9]) it was 201%. In addition, the GFP response, % of DMSO in test [4] is 111% (inactive); in test [5], 95.9% (inactive); in test [5] (setting [6]), 100%; in test [5] (setting [7]) it was 84.8%.
